Assay results collected from several papers.
Lines come from different studies, so protocols differ.
Target: Serine/threonine-protein kinase 33 (STK33, Homo sapiens, UniProt Q9BYT3)

Cn1cc(-c2cc(F)cc(N3CCn4c(cc5c4CCCC5)C3=O)c2CO)cc(Nc2ccc(N3CCN(C4COC4)CC3)cn2)c1=O — inhibition (enzyme activity; inhibitor; 0.1 µM): -5%
CC(C)(C)c1nc(-c2cccc(NS(=O)(=O)c3c(F)cccc3F)c2F)c(-c2ccnc(N)n2)s1 — remaining activity (enzyme activity; inhibitor; radiometric; 1 µM): 76%
COc1cc(Nc2ncc(F)c(Nc3ccc4c(n3)NC(=O)C(C)(C)O4)n2)cc(OC)c1OC — inhibition (binding; 10 µM): 85%
Nc1ncc(-c2nc(N3CCOCC3)nc(N3CCOCC3)n2)c(C(F)F)n1 — remaining binding (binding; competition with immobilised ligand; 10 µM): 94%
CCOC(=O)c1c(C)[nH]c(/C=C2\C(=O)Nc3ccccc32)c1C — remaining activity (enzyme activity; inhibitor; radiometric; 0.5 µM): 83.7%
CC(C)(C)c1nc2c(s1)c1nc(N)ncc1c1ccc(NS(=O)(=O)c3c(F)cccc3F)c(F)c12 — remaining activity (enzyme activity; inhibitor; radiometric; 1 µM): 82%
Cn1cc(-c2cccc(N3CCc4c(sc5c4CC(C)(C)C5)C3=O)c2CO)cc(Nc2ccncn2)c1=O — inhibition (enzyme activity; inhibitor; 1 µM): 2%
Cn1cncc1[C@](O)(COc1ccc(C#N)cc1-c1ccc(OC(F)(F)F)cc1)c1ccc(C#N)cc1 — remaining binding (cell-free assay; competition with immobilised ligand; 1 µM): 74%
Cc1nn(C)cc1-c1nc2c(N3CCN(Cc4ccc(Cl)cc4)CC3)c(Cl)cnc2[nH]1 — remaining binding (binding; competition with immobilised ligand; 1 µM): 100%
COc1ncccc1-c1cnn2ccc(N3CCN(C(=O)OC(C)C)CC3)nc12 — remaining binding (binding; competition with immobilised ligand; 1 µM): 100%
N#CC1(c2ccccn2)CCN(Cc2cc(C(=O)O)c(=O)n3ccccc23)CC1 — remaining binding (cell-free assay; competition with immobilised ligand; 1 µM): 56%
Nc1ccc2ncnc(NCCc3ccc(Oc4ccccc4)cc3)c2c1 — remaining activity (enzyme activity; inhibitor; radiometric; 0.5 µM): 101%
